The values that follow come from PubChem BioAssay.

Experiment [1] is described as follows: hit retest on RPL19A-GFP reporter strain – cell-based, S. cerevisiae, flow cytometry, cherry picks, mother/daughter gates, confirmation (AID 2270;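 active means GFP response below 50% of the DMSO control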). The settings on record: 3 h, at 10 µM, stronger effect = lower value, 100 = same GFP as DMSO wells.
Experiment [2] is described as follows: yeast TOR pathway reporter LAP4-GFP change – cell-based, cherry picks, flow cytometry, mother/daughter gates, confirmation (AID 2271;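 active means GFP response above 150% of the DMSO control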;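 further: ratio of sample to DMSO plate mean so 100% equals DMSO level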). The settings on record: S. cerevisiae LAP4-GFP strain, 3 h, at 10 µM, stronger effect = higher value, 100 means same as DMSO control. The essentials:
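System – GFP-fusion yeast strain · Amount – 0.2 OD600 cells · Buffer or medium – SC growth medium · Dosing – single test-compound dose, 10 µM final · Schedule – 3 h treatment at 30 °C with rotation · Detection – GFP by flow cytometry · Read-out – per-gate (all, mother, daughter) GFP response vs DMSO · Benchmarks – positive rapamycin (400 ng/mL), negative DMSO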
(Flow cytometry measures light scatter and fluorescence of single cells or particles in a stream.)

The nature of experiment [3]: TOR pathway reporter MEP2-GFP, retest of hits – S. cerevisiae, flow cytometry GFP, cherry picks, confirmation (AID 2272;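 active means GFP response above 150% of the DMSO control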;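 further: ratio of well signal to plate DMSO mean so 100% equals DMSO level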). The conditions noted are these: S. cerevisiae MEP2-GFP strain, 3 h, at 10 µM, stronger effect = higher value.
A short description of experiment [4]: yeast AGP1-GFP fluorescence change, single-dose – cell-based, flow cytometry, S. cerevisiae, cherry picks, confirmation (AID 2273).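 Further: median GFP channel fluorescence over the whole cell population gate.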 The settings on record: S. cerevisiae AGP1-GFP strain, 3 h, at 10 µM.
A short description of experiment [5]: TOR pathway CIT2 reporter hit retest – S. cerevisiae, GFP fusion, cherry picks, mother/daughter gates, confirmation (AID 2274). The conditions noted are these: S. cerevisiae CIT2-GFP strain, flow cytometry, 3 h, at 10 µM, stronger effect = higher value.
Where [6] appears, read: measured here: daughter cell gate.
Where [7] appears, read: measured here: mother cell gate.
[8] abbreviates: measured here: daughter cell gate response.
The mark [9] stands for this setting: measured here: mother cell gate response.

Calls of active or inactive are those of the source.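 How the source made its calls, unless noted: active means GFP response above 150% of the DMSO level; inconclusive means fewer than 70 events counted for a yeast strain; inactive means the rest.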

Turning to `Cc1ccc(S(=O)(=O)Nc2cc(Cl)c(O)c3ncccc23)cc1`, the GFP response vs DMSO in experiment [1] is 95.2% (inactive); in experiment [1] (setting [6]) it was 94.2%; in experiment [1] (setting [7]) it was 97.1%; in experiment [3], 110% (inactive). The GFP response relative to DMSO is 122% (inactive) in experiment [2], 120% in experiment [2] (setting [8]) and 126% in experiment [2] (setting [9]). Also, the GFP response, % of DMSO in experiment [4] is 91.2% (inactive); in experiment [5] it was 97.8% (inactive); in experiment [5] (setting [6]) it was 100%; in experiment [5] (setting [7]), 96.8%.
As to `CCOC(=O)CNc1c(-c2ccccc2)nc2ccc(Cl)cn12`, the GFP response vs DMSO in experiment [1] is 96% (inactive); in experiment [1] (setting [6]) it was 97.8%; in experiment [1] (setting [7]) it was 96.4%; in experiment [3], 97.5% (inactive). The GFP response relative to DMSO in experiment [2] is 109% (inactive); in experiment [2] (setting [8]) it was 105%; in experiment [2] (setting [9]), 114%. The GFP response, % of DMSO is 98% (inactive) in experiment [4], 95% (inactive) in experiment [5], 98.3% in experiment [5] (setting [6]) and 93.3% in experiment [5] (setting [7]).
On to `Nc1ccccc1NC(=O)c1ccccc1`, for which the GFP response vs DMSO in experiment [1] is 101% (inactive); in experiment [1] (setting [6]), 103%; in experiment [1] (setting [7]), 99.8%; in experiment [3], 106% (inactive). Moreover, the GFP response relative to DMSO is 98.9% (inactive) in experiment [2], 96% in experiment [2] (setting [8]) and 99.5% in experiment [2] (setting [9]). Besides, the GFP response, % of DMSO in experiment [4] is 98.4% (inactive); in experiment [5], 101% (inactive); in experiment [5] (setting [6]), 103%; in experiment [5] (setting [7]) it was 103%.
As to `O=[N+]([O-])c1cc(O)c2ncccc2c1`, the GFP response vs DMSO in experiment [1] is 99.1% (inactive); in experiment [1] (setting [6]), 94.2%; in experiment [1] (setting [7]) it was 97.5%; in experiment [3], 114% (inactive). For the same compound, the GFP response relative to DMSO is 205% (active) in experiment [2], 200% in experiment [2] (setting [8]) and 204% in experiment [2] (setting [9]). Besides, the GFP response, % of DMSO was 94.3% (inactive) in experiment [4], 122% (inactive) in experiment [5], 112% in experiment [5] (setting [6]) and 131% in experiment [5] (setting [7]).
`O=C1C(=O)c2ccc(-c3ccccc3)cc2-c2ccccc21`: the GFP response vs DMSO in experiment [1] is 102% (inactive); in experiment [1] (setting [6]), 104%; in experiment [1] (setting [7]) it was 102%; in experiment [3], 115% (inactive). The GFP response relative to DMSO in experiment [2] was 117% (inactive); in experiment [2] (setting [8]), 110%; in experiment [2] (setting [9]), 124%. Besides, the GFP response, % of DMSO in experiment [4] is 90.4% (inactive); in experiment [5], 107% (inactive); in experiment [5] (setting [6]), 106%; in experiment [5] (setting [7]), 102%.
In the case of `O=S(=O)(c1ccc(C2CCCCC2)cc1)N1CCOCC1`, the GFP response vs DMSO in experiment [1] is 92.4% (inactive); in experiment [1] (setting [6]) it was 92.7%; in experiment [1] (setting [7]) it was 90.1%; in experiment [3], 105% (inactive). Moreover, the GFP response relative to DMSO is 102% (inactive) in experiment [2], 97.5% in experiment [2] (setting [8]) and 105% in experiment [2] (setting [9]). Also, the GFP response, % of DMSO in experiment [4] was 102% (inactive); in experiment [5] it was 100% (inactive); in experiment [5] (setting [6]), 93.8%; in experiment [5] (setting [7]) it was 101%.
In the case of `Cc1cccc(CS(=O)(=O)c2ncc(Cl)c(C(=O)NCc3ccccc3)n2)c1`, the GFP response vs DMSO was 99% (inactive) in experiment [1], 96.4% in experiment [1] (setting [6]), 99.1% in experiment [1] (setting [7]) and 100% (inactive) in experiment [3]. The GFP response relative to DMSO was 108% (inactive) in experiment [2], 108% in experiment [2] (setting [8]) and 108% in experiment [2] (setting [9]). The GFP response, % of DMSO in experiment [4] is 102% (inactive); in experiment [5], 95.2% (inactive); in experiment [5] (setting [6]), 91.5%; in experiment [5] (setting [7]), 95.5%.
For `COc1cccc(NC(=O)c2ccc3c(c2)CCCC3)c1`, the GFP response vs DMSO is 101% (inactive) in experiment [1], 98.4% in experiment [1] (setting [6]), 102% in experiment [1] (setting [7]) and 97.8% (inactive) in experiment [3]. Moreover, the results for the GFP response relative to DMSO in experiment [2], in experiment [2] (setting [8]) and in experiment [2] (setting [9]) were 96.2% (inactive), 97.2% and 99.3%, respectively. In addition, the GFP response, % of DMSO in experiment [4] is 90.6% (inactive); in experiment [5], 103% (inactive); in experiment [5] (setting [6]), 101%; in experiment [5] (setting [7]), 102%.
